For 41 compounds, IC50 results are on record in ChEMBL document CHEMBL3286189, “Discovery and SAR studies of a novel class of cytotoxic 1,4-disubstituted piperidines via Ugi reaction” (Eur J Med Chem, 2014).

What all share (format): functional, cell-based
For one assay, the system named is HeLa. Nature of the assay: Cytostatic activity against human HeLa cells assessed as inhibition of cell proliferation after 72 hrs by coulter counting analysis. As to conditions: Homo sapiens, HeLa, 72 h. The essentials: (§1)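 Anti-proliferative screen in murine leukemia L1210, human T-lymphocyte CEM and human cervix carcinoma HeLa cultures. The value reported is the IC50, the concentration that inhibits cell proliferation by 50%.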

For the next assay, the system named is L1210. Nature of the assay: Cytostatic activity against mouse L1210 cells assessed as inhibition of cell proliferation after 48 hrs by coulter counting analysis. As to conditions: Mus musculus, L1210, 48 h. The essentials:
as §1

The subject of the next assay is CCRF-CEM. The assay can be described thus: Cytostatic activity against human CEM cells assessed as inhibition of cell proliferation after 72 hrs by coulter counting analysis. As to conditions: Homo sapiens, CCRF-CEM, 72 h. Put shortly:
as §1

The structures appear in SMILES notation. pIC50: −log10 of the molar value.

In general, pIC50 refers to −log10 of the IC50, conventionally taken in molar units. With `COC(=O)C[C@H](NC(=O)OC(C)(C)C)C(=O)N(Cc1ccccc1)C1(C(=O)NCc2ccccc2)CCN(Cc2ccccc2)CC1`, the pIC50 with HeLa is 4.70; in the assay on L1210, 4.74; with CCRF-CEM it was 4.72.

Turning to `COC(=O)C[C@H](NC(=O)OC(C)(C)C)C(=O)N(CC(=O)OC)C1(C(=O)NCc2ccccc2)CCN(Cc2ccccc2)CC1`, the pIC50 is 4.49 in the assay on HeLa, 4.31 in the assay on L1210 and 4.34 in the assay on CCRF-CEM.

On to `C=CCOC(=O)N1CCC(C(=O)NCc2ccccc2)(N(Cc2ccccc2)C(=O)[C@H](CC(=O)OC)NC(=O)OC(C)(C)C)CC1`, for which the pIC50 was 3.97 in the assay on HeLa, 4.62 with L1210 and 4.19 with CCRF-CEM.

For `COC(=O)C[C@H](NC(=O)OC(C)(C)C)C(=O)N(Cc1ccccc1)C1(C(=O)NCc2ccccc2)CCN(C(=O)OC(C)(C)C)CC1`, the pIC50 is 4.62 in the assay on HeLa, 4.68 with L1210 and 4.68 with CCRF-CEM.

For the compound `CCCCNC(=O)C1(N(Cc2ccccc2)C(=O)[C@H](CC(=O)OC)NC(=O)OC(C)(C)C)CCN(Cc2ccccc2)CC1`, the results for the pIC50 with HeLa, in the assay on L1210 and in the assay with CCRF-CEM were 4.44, 4.62 and 4.55, respectively.

For `COC(=O)C[C@H](NC(=O)OC(C)(C)C)C(=O)N(Cc1ccccc1)C1(C(=O)NC(C)(C)C)CCN(Cc2ccccc2)CC1`, the pIC50 in the assay on HeLa is 4.68; in the assay with L1210, 4.64; in the assay with CCRF-CEM it was 4.62.

On to `COC(=O)C[C@H](NC(=O)OC(C)(C)C)C(=O)N(Cc1ccccc1)C1(C(=O)NC2CCCCC2)CCN(Cc2ccccc2)CC1`, for which the pIC50 with HeLa was 4.68; with L1210, 4.72; with CCRF-CEM it was 4.70.

`COC(=O)CNC(=O)C1(N(Cc2ccccc2)C(=O)[C@H](CC(=O)OC)NC(=O)OC(C)(C)C)CCN(Cc2ccccc2)CC1`: the pIC50 with HeLa is 3.64; with L1210 it was 3.91; in the assay with CCRF-CEM, 3.96.

With `COC(=O)C[C@H](NC(=O)OC(C)(C)C)C(=O)N(Cc1ccc(F)cc1)C1(C(=O)NCc2ccccc2)CCN(Cc2ccccc2)CC1`, the results for the pIC50 with HeLa, with L1210 and in the assay on CCRF-CEM were 4.72, 4.66 and 4.80, respectively.

Regarding `COC(=O)C[C@H](NC(=O)OC(C)(C)C)C(=O)N(Cc1cc(OC)c(OC)c(OC)c1)C1(C(=O)NCc2ccccc2)CCN(Cc2ccccc2)CC1`, the pIC50 in the assay on HeLa was 4.66; with L1210, 4.51; in the assay on CCRF-CEM it was 4.64.

On to `COC(=O)C[C@H](NC(=O)OC(C)(C)C)C(=O)N(CCNc1ccccc1)C1(C(=O)NCc2ccccc2)CCN(Cc2ccccc2)CC1`, for which the results for the pIC50 in the assay with HeLa, in the assay with L1210 and in the assay with CCRF-CEM were 4.68, 4.68 and 4.85, respectively.

With `COC(=O)C[C@H](NC(=O)OC(C)(C)C)C(=O)NC1(C(=O)NCc2ccccc2)CCN(Cc2ccccc2)CC1`, the negative-log IC50 (pIC50) with HeLa was 4.62; with L1210, 4.64; in the assay on CCRF-CEM, 4.60.

Turning to `COC(=O)C[C@H](NC(=O)OC(C)(C)C)C(=O)N(C)C1(C(=O)NCc2ccccc2)CCN(Cc2ccccc2)CC1`, the pIC50 in the assay on HeLa is 4.96; with L1210 it was 4.77; in the assay on CCRF-CEM, 4.70.

Regarding `CCC(C)N(C(=O)[C@H](CC(=O)OC)NC(=O)OC(C)(C)C)C1(C(=O)NCc2ccccc2)CCN(Cc2ccccc2)CC1` (stereo partly drawn), the negative-log IC50 (pIC50) in the assay with HeLa was 4.80; with L1210, 4.70; in the assay on CCRF-CEM, 4.72.

For `COC(=O)C[C@H](NC(=O)OC(C)(C)C)C(=O)N(C1CC1)C1(C(=O)NCc2ccccc2)CCN(Cc2ccccc2)CC1`, the pIC50 is 5.10 in the assay on HeLa, 4.85 with L1210 and 5.17 in the assay on CCRF-CEM.

`CC(C)(C)OC(=O)N1CCC[C@H]1C(=O)N(Cc1ccccc1)C1(C(=O)NCc2ccccc2)CCN(Cc2ccccc2)CC1`: the results for the pIC50 in the assay on HeLa, in the assay with L1210 and with CCRF-CEM were 3.86, 4.21 and below 4.30, respectively.

With `CC[C@H](C)[C@H](NC(=O)OC(C)(C)C)C(=O)N(Cc1ccccc1)C1(C(=O)NCc2ccccc2)CCN(Cc2ccccc2)CC1`, the pIC50 with HeLa was 5.00; with L1210, 5.36; in the assay on CCRF-CEM, 5.15.

Consider `CC(C)(C)OC(=O)N[C@@H](Cc1ccc(O)cc1)C(=O)N(Cc1ccccc1)C1(C(=O)NCc2ccccc2)CCN(Cc2ccccc2)CC1`, for which the pIC50 in the assay on HeLa is 4.64; with L1210, 5.30; with CCRF-CEM it was 5.28.

Regarding `COC(=O)C[C@H](NC(=O)OCc1ccccc1)C(=O)N(Cc1ccccc1)C1(C(=O)NCc2ccccc2)CCN(Cc2ccccc2)CC1`, the results for the pIC50 in the assay on HeLa, in the assay with L1210 and in the assay with CCRF-CEM were 4.85, 5.24 and 5.35, respectively.

Regarding `COC(=O)C[C@H](NC(=O)OCC1c2ccccc2-c2ccccc21)C(=O)N(Cc1ccccc1)C1(C(=O)NCc2ccccc2)CCN(Cc2ccccc2)CC1`, the pIC50 with HeLa is 4.85; in the assay on L1210 it was 5.27; in the assay on CCRF-CEM it was 5.28.

As for `CC(C)(C)OC(=O)N[C@@H](CC(=O)O)C(=O)N(Cc1ccccc1)C1(C(=O)NCc2ccccc2)CCN(Cc2ccccc2)CC1`, the figures for the pIC50 in the assay with HeLa, with L1210 and in the assay on CCRF-CEM were below 3.70, 3.79 and below 3.70, respectively.

Regarding `CC(C)(C)OC(=O)N[C@@H](CC(N)=O)C(=O)N(Cc1ccccc1)C1(C(=O)NCc2ccccc2)CCN(Cc2ccccc2)CC1`, the values for the pIC50 in the assay on HeLa, with L1210 and in the assay on CCRF-CEM were 4.60, 4.57 and 4.59, respectively.

Take `CNC(=O)C[C@H](NC(=O)OC(C)(C)C)C(=O)N(Cc1ccccc1)C1(C(=O)NCc2ccccc2)CCN(Cc2ccccc2)CC1`: the pIC50 is 4.08 in the assay on HeLa, 4.03 in the assay with L1210 and 4.20 in the assay with CCRF-CEM.

Regarding `CN(C)C(=O)C[C@H](NC(=O)OC(C)(C)C)C(=O)N(Cc1ccccc1)C1(C(=O)NCc2ccccc2)CCN(Cc2ccccc2)CC1`, the pIC50 in the assay with HeLa was 4.17; with L1210 it was 4.12; with CCRF-CEM it was 4.23.

As to `COC(=O)C[C@H](NC(=O)OC(C)(C)C)C(=O)N(Cc1ccccc1)C1(C(=O)NCc2ccccc2)CCNCC1`, the results for the pIC50 in the assay on HeLa, in the assay with L1210 and with CCRF-CEM were below 3.78, below 3.70 and 3.91, respectively.

For `COC(=O)C[C@H](N)C(=O)N(Cc1ccccc1)C1(C(=O)NCc2ccccc2)CCN(Cc2ccccc2)CC1`, the values for the pIC50 with HeLa, in the assay with L1210 and with CCRF-CEM were 4.00, 4.05 and 3.98, respectively.

Consider `C=CCOC(=O)N1CCC(C(=O)NCc2ccccc2)(N(Cc2ccccc2)C(=O)[C@@H](N)Cc2ccccc2)CC1`, for which the pIC50 was 4.20 with HeLa, 4.31 in the assay on L1210 and 4.27 with CCRF-CEM.

Regarding `CCC(C)N(C(=O)[C@@H](N)Cc1ccccc1)C1(C(=O)NCc2ccccc2)CCN(Cc2ccccc2)CC1` (stereo partly drawn), the pIC50 in the assay on HeLa is 4.05; with L1210 it was 4.09; in the assay on CCRF-CEM, 4.00.

Regarding `CCC(C)N(C(=O)[C@@H](N)CC(=O)OC)C1(C(=O)NCc2ccccc2)CCN(Cc2ccccc2)CC1` (stereo partly drawn), the results for the pIC50 in the assay with HeLa, with L1210 and with CCRF-CEM were below 3.60, 3.61 and 3.62, respectively.

As to `CCC(C)N(C(=O)[C@@H](N)CC(=O)OC)C1(C(=O)NCc2ccccc2)CCNCC1` (stereo partly drawn), the pIC50 in the assay on HeLa, in the assay on L1210 and in the assay with CCRF-CEM was below 3.60 in each case.

As for `O=C(N[C@@H](Cc1ccccc1)C(=O)N(Cc1ccccc1)C1(C(=O)NCc2ccccc2)CCN(Cc2ccccc2)CC1)Oc1ccccc1`, the figures for the pIC50 with HeLa, in the assay on L1210 and with CCRF-CEM were 4.77, 5.46 and 5.05, respectively.

On to `CCC(C)N(C(=O)[C@H](Cc1ccccc1)NC(=O)OC(C)(C)C)C1(C(=O)NCc2ccccc2)CCN(Cc2ccccc2)CC1` (stereo partly drawn), for which the pIC50 in the assay on HeLa is 4.62; in the assay with L1210, 5.38; in the assay with CCRF-CEM, 5.00.

On to `CC(C)(C)OC(=O)N[C@@H](Cc1ccccc1)C(=O)N(Cc1ccccc1)C1(C(=O)NCc2ccccc2)CCN(C(=O)OC(C)(C)C)CC1`, for which the figures for the pIC50 with HeLa, in the assay with L1210 and in the assay with CCRF-CEM were 4.89, 5.30 and 5.24, respectively.

Turning to `CC[C@@H](C)[C@H](NC(=O)OCc1ccccc1)C(=O)N(Cc1ccccc1)C1(C(=O)NCc2ccccc2)CCN(C(=O)OC(C)(C)C)CC1`, the pIC50 is 4.96 in the assay on HeLa, 5.29 with L1210 and 5.17 with CCRF-CEM.

`CC(C)(C)NC(=O)C1(N(C(=O)[C@H](Cc2ccccc2)NC(=O)OCc2ccccc2)C2CC2)CCN(Cc2ccccc2)CC1`: the figures for the pIC50 in the assay with HeLa, in the assay with L1210 and with CCRF-CEM were 4.59, 5.18 and 5.22, respectively.

Take `CC(C)(C)NC(=O)C1(N(C(=O)[C@H](Cc2ccccc2)NC(=O)OCc2ccccc2)C2CC2)CCN(C(=O)OC(C)(C)C)CC1`: the pIC50 with HeLa was 3.83; in the assay with L1210, 4.77; in the assay on CCRF-CEM, 4.82.

As for `CC(C)(C)NC(=O)C1(N(C(=O)[C@H](Cc2ccccc2)NC(=O)OC(C)(C)C)C2CC2)CCN(Cc2ccccc2)CC1`, the pIC50 in the assay on HeLa was 4.70; with L1210, 4.85; in the assay with CCRF-CEM, 4.72.

Take `CC(C)(C)NC(=O)C1(N(C(=O)[C@H](Cc2ccccc2)NC(=O)OC(C)(C)C)C2CC2)CCN(C(=O)OC(C)(C)C)CC1`: the results for the pIC50 in the assay with HeLa, in the assay on L1210 and in the assay on CCRF-CEM were 4.70, 4.85 and 4.72, respectively.

On to `CCC(C)N(C(=O)[C@@H](NC(=O)OCc1ccccc1)[C@@H](C)CC)C1(C(=O)NCc2ccccc2)CCN(Cc2ccccc2)CC1` (stereo partly drawn), for which the negative logarithm of the IC50 (pIC50) is 3.92 in the assay with HeLa, 4.08 in the assay with L1210 and 3.95 with CCRF-CEM.

As for `CC[C@H](C)[C@H](NC(=O)OCc1ccccc1)C(=O)N(C1CC1)C1(C(=O)NCc2ccccc2)CCN(Cc2ccccc2)CC1`, the pIC50 in the assay with HeLa was 4.52; in the assay on L1210, 4.96; in the assay with CCRF-CEM it was 4.80.

Take `COC(=O)C[C@H](NC(=O)OCc1ccccc1)C(=O)N(C1CC1)C1(C(=O)NCc2ccccc2)CCN(Cc2ccccc2)CC1`: the pIC50 is 5.33 with HeLa, 5.28 in the assay with L1210 and 5.21 in the assay on CCRF-CEM.
